This note sets out measurements from ChEMBL document CHEMBL1147780, “Peptide inhibitors of Dengue virus NS3 protease. Part 1: Warhead” (Bioorg Med Chem Lett, 2006).

The target of the assay is Genome polyprotein (dengue virus type 2, UniProt P29990). The experiment in a line: Inhibitory activity against CF40.NS3pro from Dengue virus type 2. In short, it runs like this: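 Enzyme: truncated dengue 2 NS3 protease fused through a flexible linker to a […] NS2B region. Inhibitors tested in 96-well format in 50 mM Tris, pH 8.5, with 1 mM CHAPS. Values reported as Ki.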
Chain of Genome polyprotein (P29990 1346-1475 limits assumed): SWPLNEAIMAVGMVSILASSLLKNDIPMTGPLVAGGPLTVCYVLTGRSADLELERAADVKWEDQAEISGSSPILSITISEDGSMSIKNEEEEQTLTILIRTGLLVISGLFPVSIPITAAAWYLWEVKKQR
Chain of Genome polyprotein (P29990 1476-2093 limits assumed): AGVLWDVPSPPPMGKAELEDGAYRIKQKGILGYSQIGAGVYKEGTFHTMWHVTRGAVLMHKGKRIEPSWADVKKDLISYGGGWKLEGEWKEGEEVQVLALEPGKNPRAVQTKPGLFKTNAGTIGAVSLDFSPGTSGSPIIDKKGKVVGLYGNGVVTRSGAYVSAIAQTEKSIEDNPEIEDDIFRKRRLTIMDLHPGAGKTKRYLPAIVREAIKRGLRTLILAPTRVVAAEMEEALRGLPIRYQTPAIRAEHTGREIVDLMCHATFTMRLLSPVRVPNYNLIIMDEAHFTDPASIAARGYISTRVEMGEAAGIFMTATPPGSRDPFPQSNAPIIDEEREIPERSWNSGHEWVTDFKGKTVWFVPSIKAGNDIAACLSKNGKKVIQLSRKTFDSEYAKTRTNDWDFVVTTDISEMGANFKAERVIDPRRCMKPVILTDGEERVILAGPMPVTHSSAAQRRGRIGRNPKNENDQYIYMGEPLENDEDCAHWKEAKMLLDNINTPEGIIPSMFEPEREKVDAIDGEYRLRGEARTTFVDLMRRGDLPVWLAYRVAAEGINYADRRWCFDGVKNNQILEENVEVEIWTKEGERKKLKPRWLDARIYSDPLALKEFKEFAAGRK

Structures are written as SMILES. Where a SMILES comes first, the peptide text is derived from it. [ ]: non-standard residue; d: D form. The star is where a group is joined. Nle = CCCC[C@H](N)C(=O)O; Bz = O=C(c1ccccc1)*; CF3 = FC(F)(F)*

In general, Ki refers to the equilibrium dissociation constant of an inhibitor or competing ligand from its target. As for `CCCC[C@H](NC(=O)c1ccccc1)C(=O)N[C@@H](CCCCN)C(=O)N[C@@H](CCCNC(=N)N)C(=O)N[C@@H](CCCNC(=N)N)C(=O)c1nccs1`, the affinity corresponds to a Ki of 42.8 µM. `CCCC[C@H](NC(=O)c1ccccc1)C(=O)N[C@@H](CCCCN)C(=O)N[C@@H](CCCN=C(N)N)C(=O)N[C@@H](CCCN=C(N)N)C(=O)C(F)(F)F` (Bz-[Nle]KRR-CF3) yielded a Ki of 0.85 µM. With `CCCC[C@H](NC(=O)c1ccccc1)C(=O)N[C@@H](CCCCN)C(=O)N[C@H](C(=O)N[C@H](C=O)CCCN=C(N)N)[C@@H](C)O` (Bz-[Nle]KTR-aldehyde), the Ki was > 500 µM. `CCCC[C@H](NC(=O)c1ccccc1)C(=O)N[C@@H](CCCCN)C(=O)N[C@H](C(=O)N[C@@H](CCCN=C(N)N)C(N)=O)[C@@H](C)O` (Bz-[Nle]KTR-NH2): the Ki is > 500 µM. Consider `CCCC[C@H](NC(=O)c1ccccc1)C(=O)N[C@@H](CCCCN)C(=O)N[C@H](C(=O)N[C@@H](CCCN=C(N)N)C(=O)O)[C@@H](C)O` (Bz-[Nle]KTR-OH), for which the Ki is > 500 µM. In the case of `CCCC[C@H](NC(=O)c1ccccc1)C(=O)N[C@@H](CCCCN)C(=O)N[C@@H](CCCN=C(N)N)C(=O)N[C@@H](CCCN=C(N)N)C(N)=O` (Bz-[Nle]KRR-NH2), the inhibition constant Ki was 128 µM. `CCCC[C@H](NC(=O)c1ccccc1)C(=O)N[C@@H](CCCCN)C(=O)N[C@@H](CCCNC(=N)N)C(=O)N[C@@H](CCCNC(=N)N)C(=O)c1nc2ccccc2o1` registered a Ki of 82.9 µM. On to `CCCC[C@H](NC(=O)c1ccccc1)C(=O)N[C@@H](CCCCN)C(=O)N[C@@H](CCCN=C(N)N)C(=O)N[C@@H](CCCN=C(N)N)C(=O)NS(=O)(=O)C(F)(F)F`, for which the inhibition constant (Ki) was > 500 µM. Consider `CCCC[C@H](NC(=O)c1ccccc1)C(=O)N[C@@H](CCCCN)C(=O)N[C@@H](CCCN=C(N)N)C(=O)N[C@@H](CCCN=C(N)N)C(=O)O` (Bz-[Nle]KRR-OH), for which the inhibition constant (Ki) is > 500 µM. `CCCC[C@H](NC(=O)c1ccccc1)C(=O)N[C@@H](CCCCN)C(=O)N[C@@H](CCCN=C(N)N)C(=O)N[C@@H](CCCN=C(N)N)B(O)O` displayed a Ki of 0.043 µM. `CCCC[C@H](NC(=O)c1ccccc1)C(=O)N[C@@H](CCCCN)C(=O)N[C@@H](CCCN=C(N)N)C(=O)N[C@@H](CCCN=C(N)N)C(O)C(=O)NCc1ccccc1` (stereo partly specified) returned an inhibition constant Ki of 178 µM.
